Assay outcomes as filed in PubChem.
Many of the other results were omitted from the sample, so hits are more common in it than they were.
T cruzi intra: inhibitors of intracellular Trypanosoma cruzi, primary screen, cell-based, plate reader, single point, set 2. intracellular Trypanosoma cruzi in host cells. activity score (inhibition), % at 5.01 µM. 22,000 tested, 4.9% active. AID 651903, 2012; in the data active = activity score above about 55%;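 also: parasites and compound incubated about four days before reading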
A1 apoptosis 2: A1 inhibitors via caspase activation, primary screen, cell-based, luminescence, HTS, two replicates; caspase activation, % (test concentration not listed); 24,000 tested, under 10 active; MEF A1-2A-BIM cells, caspase-Glo luminescence, 3 h; percent of clofoctol response, DMSO zero; in the data active = caspase activation above about 5.9%
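Material: A1-2A-BIM-expressing MEF cells. Buffer or medium: RPMI-1640 plus 10% FBS. Incubation: cells settled overnight, compound exposure 3 h at 37 °C, 5% CO2. Signal: Caspase-Glo 3/7 luminescence, 1 h at room temperature.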
INS-1E ATP HTS: protection of INS-1E cells from cytokine death, primary screen, ATP luminescence, single point; AID 488910, 2010; 20,000 tested, 0.1% active; protection from cytokine-induced ATP loss, % at 10 µM; INS-1E cytokine-induced death, 48 h; normalised: neutral wells 0, positive control 100;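 active = mean replicate protection from cytokine-induced ATP loss at least 50% and at least 75% of replicates each reaching 50%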
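Material: INS-1E rat cells; Quantity: 8000 cells/well; Buffer or medium: phenol-red-free RPMI with 5% fetal bovine serum; Probe or stimulus: cytokine cocktail of IFN-γ, TNF-α and IL-1β; Compound dosing: single test concentration per compound, delivered by pin transfer; Incubation: 48 h co-treatment, 10 min post-lysis read; Signal: CellTiter-Glo luminescence.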
Large screens that a line does not name were inactive.

C[C@@H]1CN([C@H](C)CO)C(=O)c2cccc(NC(=O)c3nc4ccccc4s3)c2O[C@@H]1CN(C)Cc1ccc2c(c1)OCO2	none
CN(C)CCCNC(=O)[C@@]1(c2ccc([N+](=O)[O-])cc2)CC(=O)N(CC23CC4CC(CC(C4)C2)C3)[C@@H]1c1ccc(CO)cc1	none (no result: T cruzi intra, INS-1E ATP HTS)
C[C@H](CO)N1C[C@H](C)[C@H](CN(C)Cc2ccc(Cl)c(Cl)c2)Oc2ccc(NS(=O)(=O)c3ccccc3)cc2CC1=O	none
COc1ccc(COC[C@]23N=C4Sc5ccc([N+](=O)[O-])cc5C(=O)N4[C@H](c4ccccc4O2)[C@H]3CO)cc1	none (no result: T cruzi intra, INS-1E ATP HTS)
C[C@@H]1CN([C@H](C)CO)C(=O)c2cccc(NC(=O)c3nc4ccccc4s3)c2O[C@@H]1CN(C)Cc1ccc(C(F)(F)F)cc1	none (no result: A1 apoptosis 2)
C[C@H]1CN([C@@H](C)CO)C(=O)c2cc(NC(=O)Nc3cccc4ccccc34)ccc2O[C@H]1CN(C)S(=O)(=O)c1ccc(F)cc1	T cruzi intra 65 (no result: A1 apoptosis 2)
C[C@@H]1CN([C@@H](C)CO)C(=O)c2cccc(NC(=O)NC3CCCCC3)c2O[C@H]1CN(C)C(=O)Nc1ccccc1	none
C[C@@H]1CN([C@H](C)CO)C(=O)Cc2cc(NS(=O)(=O)c3ccccc3)ccc2O[C@H]1CN(C)Cc1ccc(Cl)c(Cl)c1	T cruzi intra 73.1
C[C@H](CO)N1C[C@H](C)[C@H](CN(C)S(=O)(=O)c2ccc(F)cc2)Oc2ncc(-c3cccc(C(F)(F)F)c3)cc2C1=O	T cruzi intra 88.7 (no result: INS-1E ATP HTS)
COc1ccc([Si](C)(C)[C@@H]2[C@@H](CCn3cc(CCO)nn3)O[C@]3(C(=O)N(C)c4c(Br)cc(C)cc43)[C@H]2C)cc1	none (no result: T cruzi intra, INS-1E ATP HTS)
O=C(N/N=C/c1cccc(Oc2ccccc2)c1)c1ccccn1	none (no result: A1 apoptosis 2)
C[C@@H]1CN([C@H](C)CO)C(=O)Cc2cc(NC(=O)Nc3ccccc3)ccc2O[C@@H]1CN(C)Cc1ccc(C(=O)Nc2ccccc2N)cc1	T cruzi intra 63.8
CC(C)=CCC[C@H](C)C/C=N/NC(=O)CCCCCCC(=O)NO	none (no result: T cruzi intra, INS-1E ATP HTS)
C[C@@H]1CN([C@@H](C)CO)C(=O)c2cccc(NC(=O)c3ccncc3)c2O[C@H]1CN(C)Cc1ccc2c(c1)OCO2	T cruzi intra 59
COc1ccc(S(=O)(=O)Nc2ccc3c(c2)CC(=O)N([C@H](C)CO)C[C@@H](C)[C@H](CN(C)Cc2ccccc2)O3)cc1	T cruzi intra 66
COc1ccc(S(=O)(=O)Nc2ccc3c(c2)C(=O)N([C@@H](C)CO)C[C@@H](C)[C@@H](CN(C)Cc2ccc(Cl)c(Cl)c2)O3)cc1	none
[N-]=[N+]=Nc1ccccc1C[C@@]1(C(=O)NCC(O)CO)N=C(c2ccc(OCCCO)cc2)O[C@@H]1c1ccccc1 (stereo not given in full)	none (no result: T cruzi intra, INS-1E ATP HTS)
Cc1ccc(S(=O)(=O)N[C@@H](Cc2ccccc2)C(=O)NCCN=[N+]=[N-])cc1	none (no result: T cruzi intra, INS-1E ATP HTS)
COc1ccc(NC(=O)Nc2ccc3c(c2)CC(=O)N([C@H](C)CO)C[C@H](C)[C@@H](CN(C)Cc2ccc(C(F)(F)F)cc2)O3)cc1	none (no result: T cruzi intra, INS-1E ATP HTS)
C[C@H](CO)N1C[C@H](C)[C@H](CN(C)C)Oc2ncc(C#Cc3ccccc3)cc2C1=O	T cruzi intra 78 (no result: INS-1E ATP HTS)
C[C@H](CO)N1C[C@H](C)[C@@H](CN(C)Cc2ccc(Oc3ccccc3)cc2)Oc2c(NC(=O)c3nc4ccccc4s3)cccc2C1=O	T cruzi intra 66 (no result: A1 apoptosis 2)
COc1ccc(NC(=O)N(C)C[C@@H]2Oc3ccc(NC(=O)Cn4cnnn4)cc3C(=O)N([C@@H](C)CO)C[C@H]2C)cc1	none (no result: T cruzi intra, INS-1E ATP HTS)
Cc1cccc(CN(C)C[C@@H]2Oc3ncc(C#CCN(C)C)cc3C(=O)N([C@H](C)CO)C[C@@H]2C)c1	none (no result: A1 apoptosis 2, INS-1E ATP HTS)
CC(C)NC(=O)N(C)C[C@@H]1Oc2c(NC(=O)Nc3ccc4c(c3)OCO4)cccc2C(=O)N([C@@H](C)CO)C[C@@H]1C	none (no result: T cruzi intra, INS-1E ATP HTS)
COC(=O)CCCCCCC(=O)N/N=C/c1ccc(N(C)CCO)cc1	none
N#Cc1ccc(/C=N/NC(=O)c2ccc(C(=O)NO)cc2)cc1	none (no result: A1 apoptosis 2)
C[C@H]1CN([C@@H](C)CO)C(=O)c2cc(NC(=O)Nc3ccc(C(F)(F)F)cc3)ccc2O[C@H]1CN(C)CC1CCCCC1	T cruzi intra 73.2
O=C(O)CCCCCC(=O)N/N=C/c1ccc[nH]1	none (no result: A1 apoptosis 2)
C[C@H]1CN([C@@H](C)CO)C(=O)c2cccc(NC(=O)c3nc4ccccc4s3)c2O[C@@H]1CN(C)Cc1ccc(Oc2ccccc2)cc1	none
COc1ccc(S(=O)(=O)N(C)C[C@H]2Oc3c(NC(=O)c4nc5ccccc5s4)cccc3C(=O)N([C@@H](C)CO)C[C@@H]2C)cc1	T cruzi intra 62.8 (no result: A1 apoptosis 2)
C[C@H]1CN([C@@H](C)CO)C(=O)Cc2cc(NS(=O)(=O)c3ccccc3)ccc2O[C@H]1CN(C)Cc1ccc(Cl)c(Cl)c1	none
C[C@@H]1CN([C@H](C)CO)C(=O)Cc2cc(NC(=O)c3ccncc3)ccc2O[C@H]1CN(C)Cc1ccc(C(=O)Nc2ccccc2N)cc1	none
C[C@H](CO)N1C[C@H](C)[C@H](CN(C)C(=O)NC2CCCC2)Oc2ncc(-c3cc4ccccc4o3)cc2C1=O	none (no result: INS-1E ATP HTS)
NC(=O)COc1ccccc1/C=N/NC(=O)c1cccc(C(=O)NO)c1	none
O=C(CCCCCCC(=O)Nc1ccccc1O)N/N=C/c1ccc2c(c1)CCO2	none
C[C@@H]1CN([C@H](C)CO)C(=O)Cc2cc(NC(=O)Cc3cn(C)c4ccccc34)ccc2O[C@@H]1CN(C)Cc1ccccc1	none (no result: A1 apoptosis 2)
COCCCNC(=O)[C@]1(CCS(=O)(=O)c2ccccc2)N=C(c2ccc(OCCCO)cc2)O[C@@H]1c1ccccc1	none (no result: T cruzi intra, INS-1E ATP HTS)
C[C@H](CO)N1C[C@H](C)[C@@H](CN(C)S(=O)(=O)c2cccs2)Oc2c(NC(=O)c3nc4ccccc4s3)cccc2C1=O	T cruzi intra 57.1
C[C@@H]1CN([C@H](C)CO)C(=O)c2cccc(NC(=O)c3ccncc3)c2O[C@@H]1CN(C)Cc1ccncc1	none
C[C@H](CO)N1C[C@H](C)[C@H](CN(C)S(=O)(=O)c2cccc(F)c2)Oc2ncc(-c3cccc(C(F)(F)F)c3)cc2C1=O	T cruzi intra 59.5 (no result: A1 apoptosis 2, INS-1E ATP HTS)
C[C@H]1CN([C@@H](C)CO)C(=O)Cc2cc(NC(=O)NC3CCCCC3)ccc2O[C@@H]1CN(C)Cc1ccc(C(=O)Nc2ccccc2N)cc1	none (no result: T cruzi intra, INS-1E ATP HTS)
COc1ccc(S(=O)(=O)N(C)C[C@@H]2Oc3ncc(C#Cc4ccc(OC)c(OC)c4)cc3C(=O)N([C@H](C)CO)C[C@@H]2C)cc1	none (no result: INS-1E ATP HTS)
Cc1noc(C)c1S(=O)(=O)Nc1ccc2c(c1)C(=O)N([C@H](C)CO)C[C@@H](C)[C@@H](CN(C)Cc1ccc(C(=O)Nc3ccccc3N)cc1)O2	T cruzi intra 65
C[C@@H]1CN([C@H](C)CO)C(=O)Cc2cc(N(C)C)ccc2O[C@H]1CN(C)Cc1ccc(C(=O)Nc2ccccc2N)cc1	T cruzi intra 69 (no result: A1 apoptosis 2)
Cc1noc(C)c1S(=O)(=O)Nc1ccc2c(c1)C(=O)N([C@H](C)CO)C[C@H](C)[C@H](CN(C)Cc1ccc(C(=O)Nc3ccccc3N)cc1)O2	T cruzi intra 79 (no result: A1 apoptosis 2)
